Reference: ChEMBL document CHEMBL1667737, “Cytochrome P450 3A4 inhibitory constituents of the wood of Taxus yunnanensis” (J Nat Prod, 2011)

Tests used:
Cytochrome P450 2D6 = Cytochrome P450 2D6 (Homo sapiens, UniProt P10635); experiment: Inhibition of CYP2D6 after 30 mins by fluorometric assay; type: ADME
In short: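 cDNA-expressed CYP2D6 in insect cell microsomes with AMMC ([…] in the enzyme/substrate mix), in pH 7.4 phosphate buffer with an NADP+/glucose-6-phosphate/G6PDH/MgCl2 regenerating system. Compound in MeOH, eight-point 1:3 serial dilution. 10 min prewarm, then 30 min at 37 °C. Stopped with acetonitrile–Tris. Triplicate; IC50 by linear interpolation.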

Cytochrome P450 3A4 = Cytochrome P450 3A4 (Homo sapiens, UniProt P08684); experiment: Inhibition of CYP3A4 after 30 mins by fluorometric assay; type: ADME
Sequence of Cytochrome P450 3A4 (P08684 whole entry): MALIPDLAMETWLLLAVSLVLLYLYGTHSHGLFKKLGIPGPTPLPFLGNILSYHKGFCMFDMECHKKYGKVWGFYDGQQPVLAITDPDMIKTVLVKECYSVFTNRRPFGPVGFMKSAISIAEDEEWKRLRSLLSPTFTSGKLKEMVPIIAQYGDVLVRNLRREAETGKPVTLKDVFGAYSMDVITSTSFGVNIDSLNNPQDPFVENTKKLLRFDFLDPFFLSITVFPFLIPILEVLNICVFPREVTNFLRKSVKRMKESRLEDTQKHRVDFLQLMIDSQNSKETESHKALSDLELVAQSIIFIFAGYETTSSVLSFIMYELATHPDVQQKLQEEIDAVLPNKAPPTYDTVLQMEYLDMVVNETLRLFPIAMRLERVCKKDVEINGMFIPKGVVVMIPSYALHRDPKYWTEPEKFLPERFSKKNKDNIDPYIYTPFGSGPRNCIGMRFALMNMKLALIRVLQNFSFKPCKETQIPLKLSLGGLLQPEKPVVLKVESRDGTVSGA
In short: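 cDNA-expressed CYP3A4 in insect cell microsomes (with insect cell control protein) O-dealkylating 7-benzyloxy-4-trifluoromethylcoumarin to fluorescent 7-HFC. Samples in MeOH, 8-point 1:3 serial dilutions in pH 7.4 potassium phosphate with an NADP+/glucose-6-phosphate/G6PDH/MgCl2 regenerating system. 10 min prewarm, 30 min at 37 °C, stopped with acetonitrile–Tris base. Triplicate; IC50 by linear interpolation.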

Sequence of Cytochrome P450 2D6 (P10635 whole entry): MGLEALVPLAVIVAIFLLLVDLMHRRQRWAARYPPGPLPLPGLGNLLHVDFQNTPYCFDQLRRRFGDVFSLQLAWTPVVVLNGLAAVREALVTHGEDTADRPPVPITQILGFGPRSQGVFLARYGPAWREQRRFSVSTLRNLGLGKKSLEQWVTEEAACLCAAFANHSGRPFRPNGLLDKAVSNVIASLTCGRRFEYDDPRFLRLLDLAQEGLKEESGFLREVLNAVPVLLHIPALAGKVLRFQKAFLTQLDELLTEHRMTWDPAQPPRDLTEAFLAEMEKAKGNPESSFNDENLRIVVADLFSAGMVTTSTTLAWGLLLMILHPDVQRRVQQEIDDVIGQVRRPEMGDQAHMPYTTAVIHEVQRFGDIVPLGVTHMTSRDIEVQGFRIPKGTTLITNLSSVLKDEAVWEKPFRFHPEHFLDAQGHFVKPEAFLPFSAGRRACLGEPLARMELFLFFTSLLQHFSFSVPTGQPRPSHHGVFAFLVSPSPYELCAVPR

IC50 (Cytochrome P450 2D6) | IC50 (Cytochrome P450 3A4) | SMILES | IC50 (Cytochrome P450 2D6; read-out: IC50) [µM] | IC50 (Cytochrome P450 3A4; read-out: IC50) [µM]
Not Active | Not Active | COc1cc2c(cc1O)C(=O)[C@@H](CO)[C@H](CO)C2 | – | –
– | – | COc1cc([C@H]2OC[C@H]([C@@H](O)c3ccc(O)c(OC)c3)[C@@H]2CO)ccc1O | > 100 | 66.5
– | – | COc1cc([C@@H]2Oc3cc(CCCO)ccc3O[C@H]2CO)ccc1O | > 100 | 54.2
Not Active | Not Active | COc1cc([C@H](O)[C@H]2CO[C@H](c3ccc(O)c(O)c3)[C@H]2CO)ccc1O [(7R)-7-HYDROXYTAXIRESINOL] | – | –
– | – | COc1cc(C[C@@H](CO)[C@H](CO)Cc2ccc(O)c(OC)c2)ccc1O [(+)-SECOISOLARICIRESINOL] | > 100 | 47.3
– | – | COc1cc([C@H]2c3cc(O)c(OC)cc3C[C@H]3C(=O)OC[C@H]23)ccc1O [ALPHA-CONIDENDRIN] | 17.7 | 0.2
– | – | COc1cc([C@H]2c3cc(O)c(OC)cc3C[C@@H](CO)[C@@H]2CO)ccc1O [ISOLARICIRESINOL] | 97.7 | > 100
Not Active | Not Active | COc1cc2c(cc1O)[C@H](c1ccc(O)c(O)c1)[C@@H](CO)[C@H](CO)C2 [ISOTAXIRESINOL] | – | –
– | – | COc1cc(C[C@H]2CO[C@H](c3ccc(O)c(OC)c3)[C@H]2CO)ccc1O [LARICIRESINOL] | > 100 | 25.6
– | – | COc1cc(C[C@H]2CO[C@H](c3ccc(O)c(O)c3)[C@H]2CO)ccc1O [TAXIRESINOL] | 68.1 | 85.6

SMILES | IC50 (Cytochrome P450 2D6) | IC50 (Cytochrome P450 3A4) | IC50 (Cytochrome P450 2D6; read-out: IC50) [µM] | IC50 (Cytochrome P450 3A4; read-out: IC50) [µM]
COc1cc([C@@H](O)[C@@H]2CO[C@H](c3ccc(O)c(OC)c3)[C@H]2CO)ccc1O [TANEGOOL] | Not Active | Not Active | – | –
